Data from ChEMBL document CHEMBL4382230, “Structure-activity relationships, biological evaluation and structural studies of novel pyrrolonaphthoxazepines as antitumor agents” (Eur J Med Chem, 2019).
pIC50: −log10 of the molar value. In brackets after ≈: the same amount, converted by molar mass. Activity calls are given as the source filed them. The rule behind the calls is not given here.

Tests used:
[1] = tested on: HCC827; experiment: Cytotoxicity against human HCC827 cells assessed as reduction in cell survival at 0.1 to 10 uM after 18 hrs by MTT assay; type: functional, cell-based
In short: (§1)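 Seeded at 2,500 cells/well in medium with 10% serum. After adhesion, exposed to 0.1, 1 and 10 μM in medium with 5% serum for 18 h. Medium then replaced with fresh medium containing 1.2 mM MTT for 4 h; formazan dissolved in DMSO, absorbance at 540 nm. Results given as % of basal response.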

[2] = Solubility of compound in pH 7.4 aqueous solution after 12 hrs by HPLC analysis; type: physicochemical
In short: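 Water solubility at pH 7.4 measured by HPLC analysis.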

[3] = Apparent solubility of compound in sodium phosphate buffer at 15 uM after 20 mins; type: physicochemical
[4] = target: T1, Tubulin (Homo sapiens) (UniProt P68371+Q9H4B7+P0DPH7+P68366+Q13509+Q71U36+P04350+Q3ZCM7+P07437+P68363+Q9BQE3+Q6PEY2+Q13885+Q9BVA1+Q9BUF5); experiment: Inhibition of tubulin (unknown origin) polymerization at 27.5 uM measured over 70 mins by turbidity method; type: protein-complex assay
In short: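 Tubulin at 25 µM in GAB buffer (10 mM sodium phosphate, 30% glycerol, 1 mM EGTA, 6 mM MgCl2, 1 mM GTP, pH 6.7) with 27.5 µM compound or DMSO vehicle. Turbidity is read at 355 nm for 70 min at 37 °C. Data are normalized to the initial stable absorbance plateau to correct for compound absorbance.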

[5] = Solubility of compound in pH 3 aqueous solution after 12 hrs by HPLC analysis; type: physicochemical
[6] = tested on: NB-4; experiment: Cell cycle arrest in human NB4 cells assessed as accumulation of cells at G1 phase after 24 hrs by propidium iodide staining-based flow cytometric analysis; type: functional
In short: (§2)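 NB4 cultured at 37 °C, 5% CO2 in RPMI-1640 with 10% heat-inactivated FBS. Treated at 50 and 100 nM, 1 and 10 μM for 24 h. Cells fixed/permeabilized in 70% ethanol overnight at 4 °C, then given RNase and 20 μg/ml PI for 30 min. Doublets excluded, 20,000 events per sample; cell-cycle phase distribution analysed.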

[7] = tested on: PC-9; experiment: Induction of apoptosis in human PC9 cells assessed as reduction in cyclin D1 expression at 10 uM after 18 hrs by Western blot analysis; type: functional, cell-based
In short: (§3)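 PC9 and HCC827 maintained in DMEM with 10% FBS, then exposed to 10 μM compound for 18 h in 5% serum. Caspase 3 activation and cell cycle proteins examined by western blot.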

[8] = tested on: PC-9; experiment: Cytotoxicity against human PC9 cells assessed as reduction in cell survival at 0.1 to 10 uM after 18 hrs by MTT assay; type: functional, cell-based; in short: as §1
[9] = tested on: HCC827; experiment: Induction of apoptosis in human HCC827 cells assessed as increase in caspase-3 expression at 10 uM after 18 hrs by Western blot analysis; type: functional, cell-based; in short: as §3
[10] = tested on: A2780; experiment: Cytotoxicity against human A2780 cells after 48 hrs by MTT assay; type: functional, cell-based; details: A2780, 48 h
In short: (§4)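 Cells seeded at 12,000 to 17,000 per well depending on line, incubated overnight, then given serial dilutions of ligand for 48 h. MTT at 2.5 mg/mL added for 4 h at 37 °C, formazan solubilized overnight (10% SDS, 45% dimethylformamide, pH 5.5), absorbance read at 595/690 nm. IC50 from log-dose response curves; mean ± SE of three independent assays.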

[11] = tested on: NCI-H929; experiment: Cytotoxicity against human NCI-H929 cells after 48 hrs by MTT assay; type: functional, cell-based; details: NCI-H929, 48 h
In short: (§5)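 Cells (NCI-H929 in RPMI-1640 GlutaMAX; SCC4 in DMEM GlutaMAX; 10% FBS, 37 °C, 5% CO2) treated with increasing concentrations for 48 h. IC50 is the mean of three independent experiments.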

[12] = tested on: Ca9-22; experiment: Cytotoxicity against human Ca9-22 cells after 48 hrs by MTT assay; type: functional, cell-based; details: Ca9-22, 48 h
[13] = tested on: SCC-4; experiment: Induction of apoptosis in human SCC4 cells at 500 nM after 48 hrs by Annexin V/propidium iodide staining-based flow cytometric analysis relative to control; type: functional
In short: (§6)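 Seeding density: NCI-H929 and Ca9.22 at 30×10^4 cells/mL, SCC4 at 15×10^4 cells/mL. Cells exposed 48 h to compound (500 nM; 50 μM in SCC4 for one compound) or vehicle (1% EtOH v/v). Annexin V/PI staining, flow cytometry, 10,000 cells gated on vehicle-treated cells. Three independent experiments, mean ± S.E.M, T-test.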

[14] = Ratio of IC50 for mouse NIH/3T3 cells harboring MDR G185 to IC50 for mouse NIH/3T3 cells
In short: (§7)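 Relative resistance: IC50 in the P-gp overexpressing resistant line divided by IC50 in the parental line. Both IC50s came from the 48 h MTT assay (serial dilutions, absorbance at 595/690 nm, log-dose response curves, three independent assays).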

[15] = tested on: HCC827; experiment: Induction of apoptosis in human HCC827 cells assessed as increase in p21 expression at 10 uM after 18 hrs by Western blot analysis; type: functional, cell-based; in short: as §3
[16] = tested on: HL-60; experiment: Induction of autophagy in human HL60 cells assessed as increase in LC3B-2 levels at 10 uM after 105 mins in presence of lysosomal inhibitor chloroquine by immunoblot analysis; type: functional, cell-based
In short: (§8)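 HL-60 in serum-supplemented RPMI 1640, or starved in Earle's Balanced Salts for 15 min beforehand, then treated with 10 μM compound with or without 40 μM chloroquine for 1 h 45 min or 16 h. LC3B-II measured by immunoblot, densitometry normalized to actin, three independent experiments, Student's T-test.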

[17] = tested on: A549; experiment: Cytotoxicity against human A549 cells assessed as reduction in cell survival at 0.1 to 10 uM after 18 hrs by MTT assay; type: functional, cell-based; in short: as §1
[18] = Ratio of IC50 for human A2780AD cells to IC50 for human A2780 cells; type: functional; in short: as §7
[19] = tested on: HCC827; experiment: Cytotoxicity against human HCC827 cells assessed as reduction in cell survival at 0.1 to 10 uM after 50 to 60 hrs by MTT assay; type: functional, cell-based
[20] = tested on: PC-9; experiment: Induction of apoptosis in human PC9 cells assessed as increase in caspase-3 expression at 10 uM after 18 hrs by Western blot analysis; type: functional, cell-based; in short: as §3
[21] = tested on: HL-60; experiment: Induction of autophagy in serum starved human HL60 cells assessed as increase in LC3B-2 levels at 10 uM after 105 mins by immunoblot analysis; type: functional, cell-based; in short: as §8
[22] = tested on: B16-F1; experiment: Cytotoxicity against mouse B16-F1 cells assessed as reduction in cell survival at 0.1 to 10 uM after 18 hrs by MTT assay; type: functional, cell-based; in short: as §1
[23] = tested on: HL-60; experiment: Cell cycle arrest in human HL60 cells assessed as accumulation of cells at G2/M phase at 10 uM after 24 hrs by propidium iodide staining-based flow cytometric analysis; type: functional
In short: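 HL-60 exposed to 10 μM for 24 h, vehicle 0.1% DMSO. Cells plated at 2×10^5 cells/mL, stained in PBS with 0.1% sodium citrate, 0.1% NP40 and propidium iodide for 30 min at room temperature in the dark. DNA content by flow cytometry; G2/M fraction reported.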

[24] = tested on: NCI-H929; experiment: Induction of apoptosis in human NCI-H929 cells at 500 nM after 48 hrs by Annexin V/propidium iodide staining-based flow cytometric analysis relative to control; type: functional; in short: as §6
[25] = tested on: HCC827; experiment: Induction of apoptosis in human HCC827 cells assessed as reduction in cyclin D1 expression at 10 uM after 18 hrs by Western blot analysis; type: functional, cell-based; in short: as §3
[26] = Cytotoxicity against human A2780AD cells after 48 hrs by MTT assay; type: functional, cell-based; in short: as §4
[27] = tested on: NIH3T3; experiment: Cytotoxicity against mouse NIH/3T3 cells harboring MDR G185 after 48 hrs by MTT assay; type: functional, cell-based; details: NIH3T3, 48 h; in short: as §4
[28] = tested on: B16-F10; experiment: Cytotoxicity against mouse B16F10 cells assessed as reduction in cell survival at 0.1 to 10 uM after 18 hrs by MTT assay; type: functional, cell-based; in short: as §1
[29] = tested on: Ca9-22; experiment: Cytotoxicity against human Ca9-22 cells after 24 hrs by MTT assay; type: functional, cell-based; details: Ca9-22, 24 h
[30] = target: T1, Tubulin (Homo sapiens); experiment: Binding affinity to tubulin (unknown origin) by analytical ultracentrifugation
[31] = tested on: NIH3T3; experiment: Cytotoxicity against mouse NIH/3T3 cells after 48 hrs by MTT assay; type: cell-based; details: NIH3T3, 48 h; in short: as §4
[32] = tested on: Ca9-22; experiment: Cytotoxicity against human Ca9-22 cells after 72 hrs by MTT assay; type: functional, cell-based; details: Ca9-22, 72 h
[33] = tested on: PC-9; experiment: Induction of apoptosis in human PC9 cells assessed as increase in p21 expression at 10 uM after 18 hrs by Western blot analysis; type: functional, cell-based; in short: as §3
[34] = tested on: SCC-4; experiment: Cytotoxicity against human SCC4 cells after 48 hrs by MTT assay; type: functional, cell-based; details: SCC-4, 48 h; in short: as §5
[35] = tested on: Ca9-22; experiment: Induction of apoptosis in human Ca9-22 cells at 500 nM after 48 hrs by Annexin V/propidium iodide staining-based flow cytometric analysis relative to control; type: functional, cell-based; in short: as §6
[36] = tested on: SCC-4; experiment: Induction of apoptosis in human SCC4 cells at 50 uM after 48 hrs by Annexin V/propidium iodide staining-based flow cytometric analysis relative to control; type: functional; in short: as §6
[37] = tested on: HL-60; experiment: Induction of autophagy in serum starved human HL60 cells assessed as increase in LC3B-2 levels at 10 uM after 105 mins in presence of lysosomal inhibitor chloroquine by immunoblot analysis; type: functional, cell-based; in short: as §8
[38] = tested on: NB-4; experiment: Cell cycle arrest in human NB4 cells at 50 to 10000 nM after 24 hrs by propidium iodide staining-based flow cytometric analysis; type: functional; in short: as §2
[39] = tested on: NB-4; experiment: Cell cycle arrest in human NB4 cells assessed as accumulation of cells at G2/M phase at 50 to 10000 nM after 24 hrs by propidium iodide staining-based flow cytometric analysis; type: functional; in short: as §2
[40] = target: T1, Tubulin (Homo sapiens); experiment: Displacement of podophyllotoxin from tubulin (unknown origin) by ultracentrifugation method; type: protein-complex assay
[41] = tested on: NB-4; experiment: Induction of differentiation in human NB4 cells at 500 nM after 24 hrs in presence of ATRA by CD11c staining-based flow cytometric analysis; type: functional, cell-based
In short: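 NB4 exposed to 0.5 μM compound together with 1 μM ATRA for 24 h. Cells stained with PE-conjugated CD11c (mouse IgG1-PE control) for 1 h at 4 °C in the dark, washed, resuspended in PBS with propidium iodide (0.25 μg/mL), then analysed by flow cytometry. Biological triplicates, mean ± S.E.M.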

[42] = tested on: HL-60; experiment: Induction of autophagy in human HL60 cells assessed as […] in LC3B-2 levels at 10 uM after 16 hrs in presence of lysosomal inhibitor chloroquine by immunoblot analysis; type: functional, cell-based; in short: as §8

Compound | solubility at 20 min, 15 µM [3] [µM] | inhibition [4] | Activity [6] | pIC50 [10] | pIC50 [11] | pIC50 [12] | Ratio IC50 [14] | Ratio IC50 [18] | Activity [21] | Activity [23] | pIC50 [26] | pIC50 [27] | pIC50 [29] | Kb [30] [×10⁷ /M] | pIC50 [31] | pIC50 [32] | pIC50 [34] | also measured
CC(=O)OC1=C(c2cccc3ccccc23)Oc2cc3ccccc3cc2-n2cccc21 | 0.62 (≈ 0.259 µg/mL) | Active | Dose-dependent effect | 6.60 | 6.42 | 6.77 | 2.42 | 0.96 | Active | Active | 6.62 | 6.51 | 6.68 | 4.4 | 6.90 | 7.08 | 6.80 | Activity [1]: Active; solubility at 12 h [2]: 26 µM (≈ 10.9 µg/mL); solubility at 12 h [5]: 29.4 µM (≈ 12.3 µg/mL); Activity [7]: Active; Activity [8]: Active; Activity [9]: Active; Activity [13]: >40%; Activity [15]: Active; Activity [16]: Active; Activity [17]: Active; Activity [19]: inactive; Activity [20]: Active; Activity [22]: Active; Activity [24]: >40%; Activity [25]: Active; Activity [28]: Active; Activity [33]: Active
CC(=O)OC1=C(c2ccccc2-c2ccccc2)Oc2ccccc2-n2cccc21 |  |  |  |  | < 4.30 | 5.20 |  |  |  |  |  |  | 5.10 |  |  | 5.35 | 5.03 | Activity [35]: inactive; Activity [36]: >40%
CC(=O)OC1=C(c2ccc3c(c2)OCO3)Oc2cc3ccccc3cc2-n2cccc21 | 0.14 (≈ 0.0576 µg/mL) | Active | Dose-dependent effect | 5.69 |  |  | 0.73 | 3.46 | Active | Active | 5.15 | 5.69 |  | 2 | 5.56 |  |  | Activity [37]: Active; Activity [38]: inactive; Activity [39]: Active; inhibition [40]: Active; Activity [41]: Active; Activity [42]: Active
